pIC50: −log10 of the molar value.
What was measured:
[1] = Induction of mutagenicity in Salmonella serovar Typhimurium TA 98 assessed as number of revertant colonies at 2 ug by Ames assay in presence of Aroclor 1254-induced rat liver S9 metabolic activation system; assay type: toxicity, subcellular, Salmonella enterica subsp. enterica serovar Typhimurium
Summary of the method: (§1)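 Ames plate incorporation with S. Typhimurium TA98 and TA100, with or without Aroclor 1254-induced rat liver S9 (10% vol/vol). Compound was dissolved in sterile water and serially diluted to 1–500 μg/plate. Positive controls were 2-nitrofluorene and sodium azide without S9, and 2-aminoanthracene with S9; sterile water and DMSO served as vehicles. Revertant colonies and background lawn were scored. A mutagen was defined as a mean revertant count at least 2-fold over solvent control. Single experiment.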

[2] = Induction of mutagenicity in Salmonella serovar Typhimurium TA 100 assessed as number of revertant colonies at 2 ug by Ames assay in presence of Aroclor 1254-induced rat liver S9 metabolic activation system; assay type: toxicity, subcellular, Salmonella enterica subsp. enterica serovar Typhimurium; summary of the method: as §1
Leishmania donovani [3] = test: Antileishmanial activity against intracellular Leishmania donovani LV82 amastigotes infected in CD-1 mouse peritoneal macrophage; assay type: functional, organism-based
Summary of the method: (§2)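 CD-1 mouse peritoneal macrophages, 5 × 10^4 cells/well in RPMI 1640 + 10% heat-inactivated FBS, adhered overnight. Infected overnight with stationary-phase LV82 promastigotes (5:1 parasite:macrophage), 37°C, 5% CO2. Medium then replaced with compound or vehicle for 72 h at 37°C. Methanol-fixed, Giemsa-stained; % infected macrophages counted at ×1,000. IC50 by four-parameter logistic nonlinear regression.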

Leishmania amazonensis = test: Antileishmanial activity against intracellular Leishmania amazonensis amastigotes; assay type: functional, organism-based
Leishmania donovani [4] = test: Antileishmanial activity against intracellular Leishmania donovani LV82 amastigotes; assay type: functional, organism-based; summary of the method: as §2
[5] = Induction of mutagenicity in Salmonella serovar Typhimurium TA 98 assessed as number of revertant colonies at 5 ug by Ames assay; assay type: toxicity, Salmonella enterica subsp. enterica serovar Typhimurium; details: in vivo; summary of the method: as §1
Leishmania major = test: Antileishmanial activity against intracellular Leishmania major amastigotes; assay type: functional, organism-based
Leishmania donovani [6] = test: Antileishmanial activity against Leishmania donovani axenic amastigotes; assay type: functional, organism-based
[7] = Induction of mutagenicity in Salmonella serovar Typhimurium TA 100 assessed as number of revertant colonies at 5 ug by Ames assay; assay type: toxicity, Salmonella enterica subsp. enterica serovar Typhimurium; details: in vivo
Summary of the method: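 Plate incorporation method with TA100, with and without Aroclor 1254-induced rat liver S9 (10% vol/vol). Compound dissolved in sterile water, serially diluted; plates scored for revertant count and background lawn versus controls. Mutagen if mean revertants at least 2-fold over mean solvent control. Positive controls: 2-nitrofluorene and sodium azide without S9, 2-aminoanthracene with S9; water and DMSO vehicles.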

Leishmania donovani [8] = test: Antileishmanial activity against Leishmania donovani WR378 infected in golden Syrian hamster assessed as reduction in bone marrow parasitemia at 30 mg/kg/day, po administered for five days; assay type: functional; details: 120 h
Summary of the method: (§3)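 11-day golden hamster VL model adapted from an 8-day method, using L. donovani WR378 metacyclic promastigotes. Dosing was oral, once daily for 5 days. Animals were euthanized on day 11 post-infection. Liver, spleen and femoral bone marrow (flushed with Schneider's medium) were harvested.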

Leishmania donovani [9] = test: Antileishmanial activity against Leishmania donovani WR378 infected in golden Syrian hamster assessed as reduction in liver parasitemia at 30 mg/kg/day, po administered for five days; assay type: functional; details: 120 h; summary of the method: as §3
Leishmania donovani [10] = test: Antileishmanial activity against Leishmania donovani WR378 infected in golden Syrian hamster assessed as reduction in spleen parasitemia at 30 mg/kg/day, po administered for five days; assay type: functional; details: 120 h; summary of the method: as §3

Question: For `Nc1ccc2cc3ccccc3cc2c1` [2-AMINOANTHRACENE], which Activity [1] is on record?
Answer: Its Activity is 2744.

Question: And the Activity [2]?
Answer: The Activity was 2563.

Question: With `N=C(N)c1ccc(OCCCCCOc2ccc(C(=N)N)cc2)cc1` [PENTAMIDINE] as the molecule, how does the pIC50 (Leishmania donovani [3]) read?
Answer: Its pIC50 is 4.85.

Question: What about the pIC50 (Leishmania amazonensis) of the same molecule?
Answer: Its pIC50 is 6.08.

Question: And the pIC50 (Leishmania donovani [4])?
Answer: The pIC50 was less than 4.30.

Question: For `O=[N+]([O-])c1ccc2c(c1)Cc1ccccc1-2` [2-NITROFLUORENE], which Activity [5] is on record?
Answer: The Activity was 1573.

Question: Which results are given for `C[C@@H]1[C@H](O)[C@@H](C)/C=C/C=C/C=C/C=C/C=C/C=C/C=C/[C@H](O[C@@H]2O[C@H](C)[C@@H](O)[C@H](N)[C@@H]2O)C[C@@H]2O[C@](O)(C[C@@H](O)C[C@@H](O)[C@H](O)CC[C@@H](O)C[C@@H](O)CC(=O)O[C@H]1C)C[C@H](O)[C@H]2C(=O)O` [AMPHOTERICIN B]?
Answer: pIC50 (Leishmania major): 6.68; pIC50 (Leishmania donovani [3]): 5.09; pIC50 (Leishmania amazonensis): 6.85; pIC50 (Leishmania donovani [6]): 7.01; pIC50 (Leishmania donovani [4]): 7.18

Question: With `[N-]=[N+]=[N-].[Na+]` [SODIUM AZIDE] as the molecule, how does the Activity [7] read?
Answer: The Activity was 1882.

Question: With `NC[C@@H]1O[C@H](O[C@H]2[C@@H](O)[C@H](O[C@@H]3[C@@H](O)[C@H](N)C[C@H](N)[C@H]3O[C@H]3O[C@H](CO)[C@@H](O)[C@H](O)[C@H]3N)O[C@@H]2CO)[C@H](N)[C@@H](O)[C@@H]1O` [PAROMOMYCIN] as the molecule, how does the pIC50 (Leishmania major) read?
Answer: The pIC50 was 4.60.

Question: What about the pIC50 (Leishmania donovani [3]) of the same molecule?
Answer: Its pIC50 is less than 4.00.

Question: And the pIC50 (Leishmania amazonensis)?
Answer: The pIC50 was 4.72.

Question: And the pIC50 (Leishmania donovani [6])?
Answer: The pIC50 was less than 4.30.

Question: And the pIC50 (Leishmania donovani [4])?
Answer: Its pIC50 is less than 4.30.

Question: For `CCCCCCCCCCCCCCCCOP(=O)([O-])OCC[N+](C)(C)C` [MILTEFOSINE], which inhibition in vivo at 30 mg/kg/day (Leishmania donovani [8]) is on record?
Answer: The inhibition in vivo at 30 mg/kg/day was 91%.

Question: And the inhibition in vivo at 30 mg/kg/day (Leishmania donovani [9])?
Answer: Its inhibition in vivo at 30 mg/kg/day is 88%.

Question: And the pIC50 (Leishmania major)?
Answer: Its pIC50 is 4.60.

Question: And the pIC50 (Leishmania donovani [3])?
Answer: Its pIC50 is 4.62.

Question: And the pIC50 (Leishmania donovani [6])?
Answer: The pIC50 was 5.07.

Question: What about the inhibition in vivo at 30 mg/kg/day (Leishmania donovani [10]) of the same molecule?
Answer: Its inhibition in vivo at 30 mg/kg/day is 79%.

Question: What about the pIC50 (Leishmania donovani [4]) of the same molecule?
Answer: Its pIC50 is 5.57.

From ChEMBL document CHEMBL1275590, “Novel arylimidamides for treatment of visceral leishmaniasis” (Antimicrob Agents Chemother, 2010)
